An excerpt weighted towards active compounds, which were near 2.6% of everything screened.
esBAF inh – SWI/SNF esBAF complex inhibition. reporter increase, % at 12.5 µM. 2% of 350,000 active. mouse ES cells, Bmi1-luciferase knock-in reporter, 24 h; 100% = twice the neutral-well signal; in the data active means activation above about 40%;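 further: a rise in the Bmi1 reporter signal indicates esBAF inhibition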
ARFGAP1 inhibitor – rat ARFGAP1 inhibition | Q62848 | Arfgap1-stimulated ARF1 GTP hydrolysis, GDP FP detection | inhibition, % at 16.5 µM | 0.26% of 360,000 active;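 active means inhibition above a per-plate limit, mean inhibition of low control wells plus 3 SD, cut at about 25% in these data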
Target sequence (Q62848 1-136 limits assumed): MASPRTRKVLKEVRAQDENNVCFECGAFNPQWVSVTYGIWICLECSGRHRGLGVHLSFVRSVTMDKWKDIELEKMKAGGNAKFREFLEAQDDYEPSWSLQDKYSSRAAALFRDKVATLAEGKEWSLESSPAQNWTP
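system = rat Arfgap1 catalytic domain, aa 1-136 | technique = FP, GDP Alexa 633 tracer displaced from anti-GDP antibody, 620/688 nm | compound = one concentration, 16.5 µM, DMSO 1.26% | medium = HEPES-based buffer, pH 7.5 | timing = compound-enzyme preincubation 20 min, reaction 120 min, detection 60 min, 25 °C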
SMARCA2 activ – activators of SMARCA2 function | MG213 cells, MMTV-luciferase reporter, dexamethasone, overnight | activation, % at 9.1 µM | 1% of 370,000 active | AID 652017; in the data active means activation above about 7.8%
ASAP1 inh – ASAP1 ArfGAP inhibition; Q9ULH1; ASAP1-stimulated ARF1 GTP hydrolysis, GDP FP detection; inhibition, % at 16.5 µM; 0.19% of 360,000 active; in the data active means inhibition above about 25%
Target sequence (Q9ULH1 325-724 limits assumed): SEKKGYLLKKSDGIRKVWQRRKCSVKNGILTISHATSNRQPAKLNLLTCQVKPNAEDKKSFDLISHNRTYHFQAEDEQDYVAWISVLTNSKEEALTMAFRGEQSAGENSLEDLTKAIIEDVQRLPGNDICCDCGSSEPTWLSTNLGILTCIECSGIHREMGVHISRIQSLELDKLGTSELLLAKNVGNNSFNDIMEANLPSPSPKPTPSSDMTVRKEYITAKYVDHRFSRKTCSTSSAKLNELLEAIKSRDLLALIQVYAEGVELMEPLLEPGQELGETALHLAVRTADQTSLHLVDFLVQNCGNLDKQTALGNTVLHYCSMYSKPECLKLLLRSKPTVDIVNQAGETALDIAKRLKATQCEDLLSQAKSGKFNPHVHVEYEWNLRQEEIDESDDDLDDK
Each line names hits and unclear results; the compound was inactive in the other large screens.

CC(C)(C)c1ccccc1NC(=O)C1=COCCO1	none
Cc1ccc(-c2csc(NC(=O)C3=COCCO3)n2)cc1	none (no result: esBAF inh)
O=C(C[C@@H]1C=C[C@@H](NC(=O)C2CC2)[C@H](CO)O1)NCC1CC1	none (no result: ARFGAP1 inhibitor, SMARCA2 activ, ASAP1 inh)
Cc1cc(O)c(C(=O)Nc2cccc(Cl)c2)c(=O)n1C	esBAF inh 58.8
Cn1nc(C(C)(C)C)cc1NC(=O)C1(C)CCN1C(=O)Cc1ccc(-c2ccccc2)cc1 (configuration not stated)	none
Cc1ccc(C(=O)Nc2ccc(C(=O)/C=C/c3cccs3)cc2)cc1	esBAF inh 69.3
O=[N+]([O-])c1ccc(O)c(/C=N/Nc2ccccc2Cl)c1	esBAF inh 47.1
O=C(NCCc1ccccc1)C1=COCCO1	esBAF inh 48
O=C(Nc1ccc(-c2ccccc2)cc1)[C@@H]1[C@@H](CO)[C@@H]2Cn3c(cccc3=O)[C@H]1N2Cc1cccnc1	none (no result: ARFGAP1 inhibitor, SMARCA2 activ, ASAP1 inh)
CCCC#Cc1ccc([C@@H]2[C@H](C#N)N(C(=O)C3CC3)[C@H]2CO)cc1	none (no result: ARFGAP1 inhibitor, SMARCA2 activ, ASAP1 inh)
COc1ccc(O)c(-c2cc(-c3ccc(F)cc3)n[nH]2)c1	esBAF inh 71.9
O=C(NCC1CCCO1)Nc1ccc(Cl)cc1 (configuration not stated)	esBAF inh 45.4
C[C@H](NC(=O)C[C@H]1C[C@H]2c3cc(NC(=O)NC4CCCC4)ccc3O[C@H]2[C@H](CO)O1)c1ccccc1	none (no result: ARFGAP1 inhibitor, SMARCA2 activ, ASAP1 inh)
COc1cc2sc3cc(NCCCN4CCOCC4)ccc3c(=O)c2cc1OC	esBAF inh 54.6, ARFGAP1 inhibitor 31.5
C[C@H](CO)N1C[C@H](C)[C@@H](CN(C)Cc2ccc(C(=O)O)cc2)Oc2cc(C#CCC3CCCC3)ccc2S1(=O)=O	none (no result: ARFGAP1 inhibitor, SMARCA2 activ, ASAP1 inh)
C[C@@H]1CN([C@@H](C)CO)C(=O)c2cc(NS(=O)(=O)c3ccc(Cl)cc3)ccc2O[C@@H]1CN(C)Cc1ccc(Oc2ccccc2)cc1	none (no result: ARFGAP1 inhibitor, SMARCA2 activ, ASAP1 inh)
NC1C=CC=C(C(=O)O)C1 (configuration not stated)	none
CCSc1nnc(-c2c[nH]c3ccccc23)o1	esBAF inh 49 (no result: ARFGAP1 inhibitor, SMARCA2 activ, ASAP1 inh)
CC1(C)Cc2c(cnn2-c2ccc(F)cc2)C(NC(=O)CCN2CCCC2=O)C1 (configuration not stated)	esBAF inh 44
Cc1ccsc1/C=N/NC(=O)CO	none (no result: esBAF inh)
c1ccc(CSc2nnc(NC3=NCCCCC3)s2)cc1	esBAF inh 41
CCOC(=O)/C(C#N)=C/Nc1ccsc1C(C)=O	none (no result: esBAF inh)
Cc1cccc(NC(=O)c2c(O)c3ccccc3[nH]c2=O)c1	esBAF inh 49
Cc1ccsc1C(=O)OCc1nnc(-c2ccccc2)o1	esBAF inh 63
CCN(CC)S(=O)(=O)c1ccc2nc(NC(=O)c3cccs3)sc2c1	none (no result: esBAF inh)
CC1CCC(NC(=O)C2CCN(c3c4c(nc5ncnn35)CCC4)CC2)CC1 (configuration not stated)	esBAF inh 41 (no result: ARFGAP1 inhibitor, SMARCA2 activ, ASAP1 inh)
CCNC(=O)C[C@@H]1CC[C@@H]2[C@@H](COc3ccc(NC(=O)C4CCOCC4)cc3C(=O)N2C)O1	none (no result: ARFGAP1 inhibitor, SMARCA2 activ, ASAP1 inh)
Cc1ccccc1C(=O)Nc1ccc2c(c1)CCCN2C(=O)c1cccs1	none
Cc1cccc(S(=O)(=O)N[C@H]2CC[C@@H](CCNC(=O)CCN3CCCCC3)O[C@H]2CO)c1	none (no result: ARFGAP1 inhibitor, SMARCA2 activ, ASAP1 inh)
COc1ccccc1NC(=O)c1ccc(NC(=O)c2cc3c(s2)CCC3)cc1	none (no result: esBAF inh)
CC(C)Oc1ccc(C(=O)NC2CCCCC2)cc1	esBAF inh 50.0
C=CCn1cccc(C(=O)Nc2ccc(OC)c(Cl)c2)c1=O	esBAF inh 56 (no result: ARFGAP1 inhibitor, SMARCA2 activ, ASAP1 inh)
Cc1ccsc1C(=O)NCCc1c[nH]c2ccccc12	esBAF inh 49.9
COc1ccc2nc(NC(=O)C3CCN(C(=O)c4ccco4)CC3)sc2c1	esBAF inh 53
O=C(OCc1nc2ccccc2s1)c1cnccn1	esBAF inh 54.8
Cc1nnc(NC(=O)CSc2ncnc3c2cnn3-c2ccccc2C)s1	none
Cc1ccc(C)c(NC(=O)c2cc(-c3cc(C)ccc3O)n[nH]2)c1	esBAF inh 50
C[C@H]1CCCCO[C@@H](CN(C)C(=O)C2CCCCC2)[C@@H](C)CN([C@@H](C)CO)C(=O)c2cc(NC(=O)C3CCCCC3)ccc2O1	none (no result: ARFGAP1 inhibitor, SMARCA2 activ, ASAP1 inh)
O=C(OCc1cc(=O)n2ccsc2n1)c1ccc(O)cc1O	esBAF inh 54
[O-]/[N+](=C\c1ccccc1)c1ccccc1	none
CSc1nc2sc(-c3ccccc3)cc2c(=O)n1N	esBAF inh 56.8
COc1cc(NC(=O)c2c(F)c(F)c(F)c(F)c2F)c(OC)cc1Cl	none
O=S(=O)(Cc1ccccc1)NCC[C@@H]1CC[C@@H](NS(=O)(=O)c2ccccc2)[C@H](CO)O1	none (no result: ARFGAP1 inhibitor, SMARCA2 activ, ASAP1 inh)
Nc1ccc2nc(-c3ccccc3)[nH]c2c1	none
Cc1noc(C)c1S(=O)(=O)Nc1ccc2c(c1)C(=O)N([C@H](C)CO)C[C@H](C)[C@H](CN(C)Cc1ccc3c(c1)OCO3)O2	none (no result: ARFGAP1 inhibitor, SMARCA2 activ, ASAP1 inh)
CC(C)Cn1c(=O)c(C(=O)Nc2ccccc2S(N)(=O)=O)c(O)c2ccccc21	none
Cc1ccc(S(=O)(=O)Nc2ccc3c(c2)C(=O)N([C@@H](C)CO)C[C@@H](C)[C@H](CN(C)S(C)(=O)=O)O3)cc1	none (no result: ARFGAP1 inhibitor, SMARCA2 activ, ASAP1 inh)
COc1ccc(-c2cc(=O)c3ccccc3o2)cc1	esBAF inh 63
O=C(COc1ccccc1)Nc1nc2c(s1)CCCC2	esBAF inh 58.0
N#C/C(=C\c1cc([N+](=O)[O-])c(N2CCOCC2)cc1N1CCOCC1)c1nc2ccccc2[nH]1	none
COc1ccc(-c2cnc3c(c2)C(=O)N([C@@H](C)CO)C[C@H](C)[C@H](CN(C)C(=O)C2CC2)O3)cc1	none (no result: ARFGAP1 inhibitor, SMARCA2 activ, ASAP1 inh)
O=S(=O)(N[C@H]1CC[C@@H](CCn2cc(-c3cccnc3)nn2)O[C@@H]1CO)c1ccccc1	none (no result: ARFGAP1 inhibitor, SMARCA2 activ, ASAP1 inh)
CC(C)CC#Cc1ccc2c(c1)O[C@@H](CN(C)S(=O)(=O)c1cccc(F)c1)[C@@H](C)CN([C@@H](C)CO)S2(=O)=O	none (no result: ARFGAP1 inhibitor, SMARCA2 activ, ASAP1 inh)
CCS(=O)(=O)NCC[C@H]1CC[C@H](NC(=O)C2CCCCC2)[C@@H](CO)O1	none (no result: ARFGAP1 inhibitor, SMARCA2 activ, ASAP1 inh)
O=C(CCN1CCCCC1)NCC[C@H]1CC[C@H](NC(=O)Nc2ccc(F)cc2)[C@@H](CO)O1	none (no result: ARFGAP1 inhibitor, SMARCA2 activ, ASAP1 inh)
Cc1ccc(NC(=S)c2ccccc2)cc1	esBAF inh 68
COc1ccc2[nH]c(=O)c(CNc3ccccc3)cc2c1	esBAF inh 85
COc1ccc(C(=O)NCCc2c[nH]c3ccccc23)cc1	esBAF inh 54.2
CCCCCCCCN1C(=O)[C@H](CC(=O)NCc2cccc3ccccc23)C[C@@]2(C(=O)OCC)CCC=C12	none (no result: esBAF inh)
Cc1cccc(NC(=O)CCc2c(C)nn(-c3ccc(N4CCOCC4)nn3)c2C)c1	none
COCCN=C1Sc2nc3ccc(C)cc3cc2CN1Cc1ccco1	esBAF inh 54
CCS(=O)(=O)n1nc(-c2ccco2)nc1SC	none
C[C@H](CO)N1C[C@H](C)[C@H](CN(C)Cc2ccncc2)Oc2c(NC(=O)Nc3ccc4c(c3)OCO4)cccc2C1=O	none (no result: ARFGAP1 inhibitor, SMARCA2 activ, ASAP1 inh)
O=C(OCC(=O)N1CCCCC1)c1cccs1	esBAF inh 47.7
Cc1ccc(Cc2cnc(N3C(=N)SC(c4ccccc4)C3=O)s2)cc1 (configuration not stated)	esBAF inh 53
C[C@H](CO)N1C[C@H](C)[C@@H](CN(C)C(=O)Nc2cccc3ccccc23)Oc2ccc(NS(C)(=O)=O)cc2C1=O	none (no result: ARFGAP1 inhibitor, SMARCA2 activ, ASAP1 inh)
O=C(COc1ccccc1)Nc1nnc(C23CC4CC(CC(C4)C2)C3)s1	esBAF inh 47.9
COCC#Cc1ccc([C@@H]2[C@H](CO)N3CCCCN(C(=O)Nc4cc(F)ccc4F)C[C@@H]23)cc1	none (no result: ARFGAP1 inhibitor, SMARCA2 activ, ASAP1 inh)
O=[N+]([O-])c1ccccc1C=NNc1ccccc1	esBAF inh 91.5
COc1ccc(Cc2nc3ccc(C(=O)NCC(C)(C)OC)cc3o2)cc1	esBAF inh 76

Assay outcomes (PubChem)
